Source: ChEMBL document CHEMBL4251686, “Withaferin A and Withanolide D Analogues with Dual Heat-Shock-Inducing and Cytotoxic Activities: Semisynthesis and Biological Evaluation” (J Nat Prod, 2018)
Calls of active or inactive are those of the source. No cut-off for these calls is given here. Residues, ends and D or L forms follow the SMILES beside them. *: point of attachment. Cbz = O=C(OCc1ccccc1)*

Tests used:
HEK-293T [1] = assay: Induction of heat shock response in GFP-tagged human 293T cells after overnight incubation by luciferase reporter gene based luminometric method relative to control; type: functional
HEK-293T [2] = assay: Induction of heat shock response in GFP-tagged human 293T cells at 1 uM after overnight incubation by luciferase reporter gene based luminometric method; type: functional, cell-based
Method in brief: (§1)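 Heat-shock reporter 293T cells (GFP–firefly luciferase under HSP70B′ promoter elements, FACS-enriched high responders) were seeded at 20 000 cells/well in 384-well plates and exposed to compounds at 1.0 or 5.0 μM overnight. Luciferase activity measured by luminometer. Maximal induction expressed as fold over control (Log2), mean of two biological replicates.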

HEK-293T [3] = assay: Induction of heat shock response in GFP-tagged human 293T cells at 1 to 5 uM after overnight incubation by luciferase reporter gene based luminometric method; type: functional, cell-based; method in brief: as §1
[4] = Cytotoxicity against human CHP100 cells assessed as reduction in cell viability after 24 hrs by resazurin dye based Alamar blue assay; type: functional; settings: CHP100, 24 h
HEK-293T [5] = assay: Ratio of induction of heat shock response in GFP-tagged human 293T cells to IC50 for cytotoxicity against human 293T cells; type: functional
HEK-293T [6] = assay: Induction of heat shock response in GFP-tagged human 293T cells at 5 uM after overnight incubation by luciferase reporter gene based luminometric method; type: functional, cell-based; method in brief: as §1
HEK-293T [7] = assay: Cytotoxicity against human 293T cells assessed as reduction in cell viability after 72 hrs by resazurin dye based Alamar blue assay; type: functional

Compound	AUC (HEK-293T [1])	Activity (HEK-293T [2])	Activity (HEK-293T [3])	IC50 [4] [nM]	Ratio (HEK-293T [5])	Activity (HEK-293T [6])	IC50 (HEK-293T [7]) [nM]
CC(C)c1cc(-c2n[nH]c(=O)n2-c2ccc3c(ccn3C)c2)c(O)cc1O [GANETESPIB]	59	–	–	–	–	–	–
CC(=O)O[C@H]1C[C@H]2[C@@H]3C[C@H]4O[C@]45[C@@H](OC(C)=O)C=CC(=O)[C@]5(C)[C@H]3CC[C@]2(C)[C@H]1[C@@](C)(O)[C@H]1CC(C)=C(C)C(=O)O1	–	Active	–	–	–	–	–
CC(=O)OCC1=C(C)C[C@H]([C@@H](C)[C@H]2CC[C@H]3[C@@H]4C[C@H]5O[C@]56[C@@H](OC(C)=O)C=CC(=O)[C@]6(C)[C@H]4CC[C@]23C)OC1=O	351	–	Active	–	–	–	–
CC1=C(CO)C(=O)O[C@@H]([C@@H](C)[C@H]2CC[C@H]3[C@@H]4C[C@H]5O[C@]56[C@H](O)C=CC(=O)[C@]6(C)[C@H]4CC[C@]23C)C1	44	–	–	311	0.18	Active	250
CC1=C(C)C(=O)O[C@@H]([C@](C)(O)[C@H]2CC[C@H]3[C@@H]4C[C@H]5O[C@]56[C@@H](O)C=CC(=O)[C@]6(C)[C@H]4CC[C@]23C)C1 [WITHANOLIDE D]	13	Active	–	324	0.02	–	710
CC(=O)OCC1=C(C)C[C@H]([C@@H](C)[C@H]2[C@@H](OC(C)=O)C[C@H]3[C@@H]4C[C@H](I)[C@]5(O)[C@@H](OC(C)=O)C=CC(=O)[C@]5(C)[C@H]4CC[C@]23C)OC1=O	235	–	Active	466	0.56	–	417
CC(C)C[C@@H](C=O)NC(=O)[C@H](CC(C)C)NC(=O)[C@H](CC(C)C)NC(=O)OCc1ccccc1 [MG-132] (Cbz-Leu-Leu-Leu-aldehyde)	332	–	–	–	–	–	–
CC(=O)OCC1=C(C)C[C@H]([C@@H](C)[C@H]2[C@@H](OC(C)=O)C[C@H]3[C@@H]4C[C@H]5O[C@]56[C@@H](OC(C)=O)C=CC(=O)[C@]6(C)[C@H]4CC[C@]23C)OC1=O	196	–	Active	59	2.23	–	88
CC1=C(CO)C(=O)O[C@@H]([C@@H](C)[C@H]2CC[C@H]3[C@@H]4C[C@H]5O[C@]56[C@@H](O)C=CC(=O)[C@]6(C)[C@H]4CC[C@]23C)C1 [WITHAFERIN A]	68	–	Active	424	0.23	–	299
CC(=O)OCC1=C(C)C[C@H]([C@@H](C)[C@H]2CC[C@H]3[C@@H]4C[C@H]5O[C@]56[C@H](OC(C)=O)C=CC(=O)[C@]6(C)[C@H]4CC[C@]23C)OC1=O	–	–	Active	–	–	–	–
CC(=O)OCC1=C(C)C[C@H]([C@@H](C)[C@H]2CC[C@H]3[C@@H]4C[C@H]5O[C@]56[C@@H](OC(C)=O)C=CC(=O)[C@]6(C)[C@H]4C[C@@H](OC(C)=O)[C@]23C)OC1=O	419	–	Active	120	3.61	–	116
CC1=C(C)C(=O)O[C@@H]([C@](C)(O)[C@H]2CC[C@H]3[C@@H]4C[C@H]5O[C@]56C(=O)C=CC(=O)[C@]6(C)[C@H]4CC[C@]23C)C1	–	Active	–	–	–	–	–
CC(=O)O[C@H]1C=CC(=O)[C@]2(C)[C@H]3CC[C@]4(C)[C@@H]([C@@](C)(O)[C@H]5CC(C)=C(C)C(=O)O5)CC[C@H]4[C@@H]3C[C@H]3O[C@]132	–	Active	–	292	0.5	–	141
